Measured values reported in ChEMBL document CHEMBL3877264, “Quinolidene-rhodanine conjugates: Facile synthesis and biological evaluation” (Eur J Med Chem, 2017).
Converted amounts (≈) assume the structure as drawn.

Columns and labels:
Type in all cases: functional
Staphylococcus aureus [1] = test: Growth inhibition of Staphylococcus aureus NCIM 2010 at 3 ug/ml measured after 12 hrs relative to control; conditions: NCIM 2010, 12 h, read-out: GI
Method in brief: (§1)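 Bacteria grown in LB at 37 °C and 180 rpm to OD 1. Compounds added to wells, then 0.1% inoculum of 1 OD culture (620 nm). Growth read as OD at 620 nm after 8 h for gram-negative and after 12 h for gram-positive strains.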

Escherichia coli [2] = test: Growth inhibition of Escherichia coli NCIM 2688 at 30 ug/ml measured after 8 hrs relative to control; conditions: NCIM 2688, 8 h, read-out: GI; method in brief: as §1
[3] = tested on: Mycobacterium tuberculosis; test: Growth inhibition of Mycobacterium bovis BCG ATCC 35743 at dormant stage at 10 ug/ml measured after 12 days by nitrate reductase dye based two fold dilution method relative to control; conditions: BCG str. ATCC 35743, 288 h, read-out: GI
Method in brief: (§2)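 M. bovis BCG was grown in Dubos medium and assayed in Mycobacterium pheli minimal medium (pH 6.6), with compounds from DMSO stocks. Incubation lasted 8 days for active and 12 days for dormant cultures. Viability was read by nitrate reductase at 540 nm against cell-free blanks, with vehicle set as 100% growth. Primary screen was at 30, 10 and 3 µg/ml, in triplicate, mean ± SD. MIC was taken from dose-response curves.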

Bacillus subtilis [4] = test: Growth inhibition of Bacillus subtilis NCIM 2079 at 10 ug/ml measured after 12 hrs relative to control; conditions: NCIM 2079, 12 h, read-out: GI; method in brief: as §1
Bacillus subtilis [5] = test: Growth inhibition of Bacillus subtilis NCIM 2079 at 30 ug/ml measured after 12 hrs relative to control; conditions: NCIM 2079, 12 h, read-out: GI; method in brief: as §1
Candida albicans = test: Antifungal activity against Candida albicans NCIM 3471 by standard agar method
Method in brief: (§3)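 MICs determined by standard agar method; DMSO as solvent control.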

Bacillus subtilis [6] = test: Antibacterial activity against Bacillus subtilis NCIM 2079 measured after 12 hrs; conditions: NCIM 2079, 12 h; method in brief: as §1
Pseudomonas fluorescens [7] = test: Antibacterial activity against Pseudomonas fluorescens NCIM 2036 measured after 8 hrs; conditions: NCIM 2036, 8 h; method in brief: as §1
[8] = tested on: Mycobacterium tuberculosis; test: Growth inhibition of Mycobacterium bovis BCG ATCC 35743 at dormant stage at 3 ug/ml measured after 12 days by nitrate reductase dye based two fold dilution method relative to control; conditions: BCG str. ATCC 35743, 288 h, read-out: GI; method in brief: as §2
Pseudomonas fluorescens [9] = test: Growth inhibition of Pseudomonas fluorescens NCIM 2036 at 30 ug/ml measured after 8 hrs relative to control; conditions: NCIM 2036, 8 h, read-out: GI; method in brief: as §1
Escherichia coli [10] = test: Growth inhibition of Escherichia coli NCIM 2688 at 3 ug/ml measured after 8 hrs relative to control; conditions: NCIM 2688, 8 h, read-out: GI; method in brief: as §1
Aspergillus niger = test: Antifungal activity against Aspergillus niger NCIM 1196 by standard agar method; method in brief: as §3
Pseudomonas fluorescens [11] = test: Growth inhibition of Pseudomonas fluorescens NCIM 2036 at 10 ug/ml measured after 8 hrs relative to control; conditions: NCIM 2036, 8 h, read-out: GI; method in brief: as §1
[12] = tested on: Mycobacterium tuberculosis; test: Growth inhibition of Mycobacterium bovis BCG ATCC 35743 at dormant stage at 30 ug/ml measured after 12 days by nitrate reductase dye based two fold dilution method relative to control; conditions: BCG str. ATCC 35743, 288 h, read-out: GI; method in brief: as §2
Staphylococcus aureus [13] = test: Antibacterial activity against of Staphylococcus aureus NCIM 2010 measured after 12 hrs; conditions: NCIM 2010, 12 h; method in brief: as §1
[14] = tested on: Mycobacterium tuberculosis; test: Growth inhibition of Mycobacterium tuberculosis H37Ra ATCC 25177 at active stage measured after 8 days by XTT dye based two fold dilution method; conditions: H37Ra ATCC 25177, 192 h
Method in brief: (§4)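 MTB H37Ra was grown in Dubos medium, then exposed in Mycobacterium pheli minimal medium (pH 6.6) to compounds dissolved in DMSO. The assay ended on day 8 (active) or day 12 (dormant). Viable cells were measured by XTT reduction menadione assay at 470 nm, blank-corrected, relative to vehicle control. Triplicates were expressed as mean ± SD. MIC came from dose-response curves.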

[15] = Antifungal activity against Fusarium oxysporum NCIM 1332 by standard agar method; method in brief: as §3
[16] = Antifungal activity against Cryptococcus neoformans NCIM 576 by standard agar method; method in brief: as §3
Escherichia coli [17] = test: Antibacterial activity against Escherichia coli NCIM 2688 measured after 8 hrs; conditions: NCIM 2688, 8 h; method in brief: as §1
Pseudomonas fluorescens [18] = test: Growth inhibition of Pseudomonas fluorescens NCIM 2036 at 3 ug/ml measured after 8 hrs relative to control; conditions: NCIM 2036, 8 h, read-out: GI; method in brief: as §1
[19] = tested on: Mycobacterium tuberculosis; test: Growth inhibition of Mycobacterium bovis BCG ATCC 35743 at active stage measured after 8 days by nitrate reductase dye based two fold dilution method; conditions: BCG str. ATCC 35743, 192 h; method in brief: as §2
Staphylococcus aureus [20] = test: Growth inhibition of Staphylococcus aureus NCIM 2010 at 30 ug/ml measured after 12 hrs relative to control; conditions: NCIM 2010, 12 h, read-out: GI; method in brief: as §1
Bacillus subtilis [21] = test: Growth inhibition of Bacillus subtilis NCIM 2079 at 3 ug/ml measured after 12 hrs relative to control; conditions: NCIM 2079, 12 h, read-out: GI; method in brief: as §1
Escherichia coli [22] = test: Growth inhibition of Escherichia coli NCIM 2688 at 10 ug/ml measured after 8 hrs relative to control; conditions: NCIM 2688, 8 h, read-out: GI; method in brief: as §1
[23] = tested on: Mycobacterium tuberculosis; test: Growth inhibition of Mycobacterium tuberculosis H37Ra ATCC 25177 at dormant stage measured after 12 days by XTT dye based two fold dilution method; conditions: H37Ra ATCC 25177, 288 h; method in brief: as §4
Aspergillus flavus = test: Antifungal activity against Aspergillus flavus NCIM 539 by standard agar method; method in brief: as §3
[24] = tested on: Mycobacterium tuberculosis; test: Growth inhibition of Mycobacterium bovis BCG ATCC 35743 at dormant stage measured after 12 days by nitrate reductase dye based two fold dilution method; conditions: BCG str. ATCC 35743, 288 h; method in brief: as §2
Staphylococcus aureus [25] = test: Growth inhibition of Staphylococcus aureus NCIM 2010 at 10 ug/ml measured after 12 hrs relative to control; conditions: NCIM 2010, 12 h, read-out: GI; method in brief: as §1

Question: For `COc1ccc2nc(Cl)c(/C=C3\SC(=S)N(CCC(=O)O)C3=O)cc2c1`, which inhibition of growth at 3 µg/mL (Staphylococcus aureus [1]) is on record?
Answer: -2.06%

Question: What about the inhibition of growth at 30 µg/mL (Escherichia coli [2]) of the same compound?
Answer: 13.5%

Question: And the inhibition of growth at 10 µg/mL [3]?
Answer: 27.2%

Question: And the inhibition of growth at 10 µg/mL (Bacillus subtilis [4])?
Answer: -1.08%

Question: What about the inhibition of growth at 30 µg/mL (Bacillus subtilis [5]) of the same compound?
Answer: -3.99%

Question: And the MIC (Candida albicans)?
Answer: 125 µg/mL (≈ 306 µM)

Question: And the MIC (Bacillus subtilis [6])?
Answer: > 30 µg/mL

Question: What about the MIC (Pseudomonas fluorescens [7]) of the same compound?
Answer: > 30 µg/mL

Question: What about the inhibition of growth at 3 µg/mL [8] of the same compound?
Answer: 25.4%

Question: And the inhibition of growth at 30 µg/mL (Pseudomonas fluorescens [9])?
Answer: -27.3%

Question: And the inhibition of growth at 3 µg/mL (Escherichia coli [10])?
Answer: 20.7%

Question: What about the MIC (Aspergillus niger) of the same compound?
Answer: 175 µg/mL (≈ 428 µM)

Question: What about the inhibition of growth at 10 µg/mL (Pseudomonas fluorescens [11]) of the same compound?
Answer: -17%

Question: And the inhibition of growth at 30 µg/mL [12]?
Answer: 27.2%

Question: What about the MIC (Staphylococcus aureus [13]) of the same compound?
Answer: > 30 µg/mL

Question: What about the IC50 [14] of the same compound?
Answer: > 30 µg/mL

Question: What about the IC90 [14] of the same compound?
Answer: > 30 µg/mL

Question: And the MIC [15]?
Answer: 175 µg/mL (≈ 428 µM)

Question: And the MIC [16]?
Answer: 150 µg/mL (≈ 367 µM)

Question: What about the MIC (Escherichia coli [17]) of the same compound?
Answer: > 30 µg/mL

Question: And the inhibition of growth at 3 µg/mL (Pseudomonas fluorescens [18])?
Answer: -4.49%

Question: What about the IC50 [19] of the same compound?
Answer: > 30 µg/mL

Question: What about the IC90 [19] of the same compound?
Answer: > 30 µg/mL

Question: And the inhibition of growth at 30 µg/mL (Staphylococcus aureus [20])?
Answer: -16.1%

Question: What about the inhibition of growth at 3 µg/mL (Bacillus subtilis [21]) of the same compound?
Answer: -6.61%

Question: And the inhibition of growth at 10 µg/mL (Escherichia coli [22])?
Answer: 14.4%

Question: And the IC50 [23]?
Answer: > 30 µg/mL

Question: What about the IC90 [23] of the same compound?
Answer: > 30 µg/mL

Question: And the MIC (Aspergillus flavus)?
Answer: 100 µg/mL (≈ 245 µM)

Question: What about the IC50 [24] of the same compound?
Answer: > 30 µg/mL

Question: What about the IC90 [24] of the same compound?
Answer: > 30 µg/mL

Question: And the inhibition of growth at 10 µg/mL (Staphylococcus aureus [25])?
Answer: -21.7%
